High-throughput results (PubChem BioAssay)
In the library only some 2.5% were active in any assay of this set; here they are far more common.
Env fusion inh = inhibitors of HIV-1 Env-driven cell-cell fusion, primary screen, HeLa-JRFL effector, CEM21 target cells, luciferase | inhibition, % at 12.3 µM | hit rate 1.1% among 360,000 | AID 651610, 2012;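 active means mean replicate inhibition score of at least 50 and every replicate individually at or above 50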
EWS-Fli block = EWS/Fli-driven NR0B1 reporter inhibitors, primary screen, A673 cells, NR0B1 luciferase, luminescence, MLPCN library | viability-normalised | inhibition, % at 12.6 µM | hit rate 0.67% among 350,000;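 active means mean inhibition of at least 50% after viability correction, with every replicate also passing that limit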;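 further: firefly luciferase signal divided by Alamar Blue viability fluorescence both relative to DMSO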
PAX8 inh HTS = inhibitors of PAX8-driven TPO luciferase reporter, primary screen, RMG-I cells, single concentration | inhibition, % at 12.6 µM | hit rate 1.2% among 360,000 | SteadyGlo, 24 h | AID 652154, 2013;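 active means mean replicate inhibition at least 60% with every replicate also reaching 60%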;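 further: luciferase light reporting Pax8 driven TPO promoter activity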
FN deposit inh = inhibitors of fibronectin matrix deposition, primary screen, AH1F cells, Alexa488-fibronectin fluorescence, plate reader | hit rate 0.086% among 350,000 | AH1F fibroblasts, overnight | inhibition, % at 12.6 µM;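 active means mean inhibition across replicates of 30% or more, regardless of how many single replicates reach that level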
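Material – AH1F fibroblast monolayer, labelled fibronectin deposition · Reagent – labelled fibronectin 24 nM · Timing – 1 h adhesion, overnight exposure · Measured by – fluorescence at 485 nm excitation, 525 nm emission · Read-out – inhibition of fibronectin deposition signal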
Glyco luc inh = increase of ERlucT glycosylation luciferase signal, primary screen, N-linked glycosylation inhibitor project, D54 ERlucT cells, luminescence, set 2 | D54 ERlucT glycosylation luciferase reporter, 24 h; percent of 100 nM tunicamycin response | reporter increase, % at 12.5 µM | hit rate 0.23% among 360,000 | AID 588692, 2011;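 active means mean luciferase reporter signal, scaled so untreated is 0 and the glycosylation-blocking control 100, at or above a set limit in every replicate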;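 further: luciferase carries N-glycosylation sites so blocking glycosylation raises the light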
MLL AF4-AF9 inh = inhibitors of AF4 peptide binding to AF9, primary screen, biochemical, AlphaScreen, biotin-AF4 peptide, FLAG-AF9, single point; Protein AF-9 (Homo sapiens), P42568; inhibition, % at 10 µM; hit rate 0.47% among 350,000; AID 651704, 2012;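 active means every replicate reaching a set inhibition limit, whatever the replicate mean, cut at about 25% in these data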
Target sequence (P42568 whole entry, looked up): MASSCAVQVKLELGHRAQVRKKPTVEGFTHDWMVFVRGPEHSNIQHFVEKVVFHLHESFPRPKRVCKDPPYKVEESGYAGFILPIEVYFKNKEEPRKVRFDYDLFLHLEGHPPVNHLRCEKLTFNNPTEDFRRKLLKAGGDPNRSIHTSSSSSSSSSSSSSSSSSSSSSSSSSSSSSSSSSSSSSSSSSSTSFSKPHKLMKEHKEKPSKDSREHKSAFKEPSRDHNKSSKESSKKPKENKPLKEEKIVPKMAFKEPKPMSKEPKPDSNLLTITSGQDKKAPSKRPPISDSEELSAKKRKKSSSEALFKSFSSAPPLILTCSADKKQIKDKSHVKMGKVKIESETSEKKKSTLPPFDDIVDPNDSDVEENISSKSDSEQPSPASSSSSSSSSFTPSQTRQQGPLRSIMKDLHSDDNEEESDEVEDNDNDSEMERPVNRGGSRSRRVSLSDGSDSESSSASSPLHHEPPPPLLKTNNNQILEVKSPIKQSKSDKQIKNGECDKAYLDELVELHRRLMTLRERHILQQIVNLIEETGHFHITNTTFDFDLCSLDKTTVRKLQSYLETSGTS
Each line names hits and unclear results; the compound was inactive in the other large screens; ! = not active in a repeat; [ ] = dose if it differs, or a comment.

Cc1onc(-c2ccccc2)c1C(=O)Nc1ncc([N+](=O)[O-])s1	Env fusion inh 72
COc1cc(NC2c3ccccc3C(=O)N2Cc2ccccc2)cc(OC)c1OC (stereo not drawn)	Env fusion inh 73
COc1ccc(C2CC(=O)Oc3c(C(CCN4CCOCC4)c4cc(OC)c(OC)c(OC)c4)c(OC)cc(OC)c32)cc1 (stereo not drawn)	none
CC(=O)Oc1ccc(/C=C2/CCc3ccccc3C2=O)cc1	EWS-Fli block 74
C[C@H](CO)N1C[C@H](C)[C@@H](CN(C)Cc2ccc(-c3ccccc3)cc2)Oc2ccc(NC(=O)Cc3ccccc3)cc2CC1=O	PAX8 inh HTS 94 (no result: FN deposit inh, Glyco luc inh)
C[C@@H]1CN([C@@H](C)CO)C(=O)Cc2cc(NC(=O)C3CCCCC3)ccc2O[C@H]1CN(C)Cc1ccc(Cl)c(Cl)c1	PAX8 inh HTS 95 (no result: Glyco luc inh)
O=C(Nc1ccc(F)cc1)N1C[C@@H]2[C@H](c3ccccc31)[C@H](CO)N2C(=O)Cc1cccnc1	none (no result: Env fusion inh, FN deposit inh, Glyco luc inh)
Nc1nnc(SCCCC(=O)c2ccc(F)cc2)s1	none (no result: Env fusion inh)
COc1ccc(/C=C/C(=O)NC(=S)NNC(=O)c2c(-c3ccccc3)noc2C)cc1	Env fusion inh 90.6 (no result: EWS-Fli block, MLL AF4-AF9 inh)
O=[N+]([O-])c1ccc(NN=Cc2ccc(O)cc2O)nc1	none
O=C(C[C@H]1CC[C@H]2[C@@H](COC[C@@H](O)CN2S(=O)(=O)c2cccc(Cl)c2)O1)Nc1ccccc1	none (no result: Env fusion inh, Glyco luc inh)
C[C@@H]1CN([C@H](C)CO)C(=O)Cc2cc(NC(=O)Cc3cn(C)c4ccccc34)ccc2O[C@H]1CN(C)Cc1ccc(Cl)c(Cl)c1	none (no result: PAX8 inh HTS, FN deposit inh, Glyco luc inh)
CC(C)NC(=O)N(C)C[C@@H]1Oc2ccc(NC(=O)C3CC3)cc2CC(=O)N([C@H](C)CO)C[C@H]1C	Env fusion inh 62[16.7 µM] (no result: FN deposit inh, Glyco luc inh)
Cc1cc(C)nc(Sc2nc(Nc3ccccc3)nc(Sc3nc(C)cc(C)n3)n2)n1	PAX8 inh HTS 61 (no result: EWS-Fli block, MLL AF4-AF9 inh)
C[C@@H]1CCCCO[C@H](CN(C)Cc2ccc3c(c2)OCO3)[C@@H](C)CN([C@@H](C)CO)C(=O)c2cc(NS(C)(=O)=O)ccc2O1	none (no result: FN deposit inh, Glyco luc inh)
CN(C)S(=O)(=O)c1ccc(Cl)c(NC(=O)CSc2nc3c(cc2C#N)C(=O)CC(C)(C)C3)c1	none
COc1ccc(-c2cn(CC[C@@H]3CC[C@H](NC(=O)Cc4ccccn4)[C@@H](CO)O3)nn2)cc1	PAX8 inh HTS 78! (no result: Glyco luc inh)
COc1ccc(S(=O)(=O)Nc2ccc3c(c2)C(=O)N([C@@H](C)CO)C[C@@H](C)[C@@H](CN(C)Cc2ccc(C(F)(F)F)cc2)OCCCC[C@@H](C)O3)cc1	PAX8 inh HTS 105 (no result: Glyco luc inh)
C[C@H](CO)N1C[C@H](C)[C@H](CN(C)Cc2cccc(F)c2)Oc2ncc(-c3ccccc3F)cc2C1=O	none (no result: FN deposit inh, Glyco luc inh)
C[C@H](CO)N1C[C@H](C)[C@H](CN(C)C(=O)Nc2ccc(F)cc2)Oc2ccc(NC(=O)C3CC3)cc2C1=O	none (no result: EWS-Fli block, FN deposit inh, Glyco luc inh)
O=C(Nc1ccc(F)cc1)N1CC(=O)N2[C@H](CO)[C@H](c3ccc(C#CC4CC4)cc3)[C@H]2C1	none (no result: Env fusion inh, FN deposit inh, Glyco luc inh)
CCCOc1ccccc1NC(=O)c1c(-c2ccccc2)noc1C	Env fusion inh 65
O=C(C[C@@H]1C=C[C@H](NC(=O)Nc2cccc(F)c2)[C@@H](CO)O1)NCC1CC1	none (no result: Glyco luc inh)
C[C@@]12C(=O)OC(=O)[C@]1(C)C1CCC2O1	Env fusion inh 105, PAX8 inh HTS 112, FN deposit inh 41
Cc1ccc(Sc2ccc(CN3CCCCC3)cc2[N+](=O)[O-])cc1	MLL AF4-AF9 inh 29
COc1ccc(-c2sc3ccccc3c2-c2ccc(OCCN(C)C)cc2)cc1	PAX8 inh HTS 100.1
C[C@H](CO)N1C[C@H](C)[C@H](CN(C)C(=O)Cc2ccccc2)OCc2ccccc2-c2c(n(C)c3ccccc23)C1=O	Env fusion inh 58.3[16.7 µM] (no result: Glyco luc inh, MLL AF4-AF9 inh)
O=S(=O)(NCC[C@@H]1CC[C@H](NS(=O)(=O)c2cccc(Cl)c2)[C@H](CO)O1)c1cccc(F)c1	none (no result: Glyco luc inh)
O=C(CN1C(=O)NC2NC(=O)NC21)N/N=C/c1ccccc1O (stereo not drawn)	none
O=C(NCc1ccc(F)cc1)C(Cc1ccccc1)NS(=O)(=O)c1cccs1 (stereo not drawn)	none (no result: EWS-Fli block, PAX8 inh HTS, FN deposit inh)
COc1ccc(NC(=O)Nc2ccc3c(c2)CC(=O)N([C@@H](C)CO)C[C@H](C)[C@H](CN(C)Cc2ccc(Cl)c(Cl)c2)O3)cc1	none (no result: FN deposit inh, Glyco luc inh, MLL AF4-AF9 inh)
CN1CCN(c2ccc(S(=O)(=O)N3CCCCC3)cc2NC(=O)/C=C/c2ccc(OC(F)F)cc2)CC1	none
Cc1ccccc1-c1ccc2c(c1)O[C@H](CN(C)CC1CC1)[C@H](C)CN([C@@H](C)CO)S2(=O)=O	none (no result: PAX8 inh HTS, Glyco luc inh)
O=[N+]([O-])c1cccc(S(=O)(=O)[N-]c2nc3ccccc3nc2-n2cc[n+](Cc3ccccc3)c2)c1	none
COc1ccc(S(=O)(=O)Nc2ccc3c(c2)C(=O)N([C@@H](C)CO)C[C@@H](C)[C@@H](CN(C)Cc2ccc(C(F)(F)F)cc2)OCCCC[C@H](C)O3)cc1	none (no result: Glyco luc inh)
COc1ccc(-c2nnc(SCc3nnc(-c4ccc(Cl)cc4)o3)n2-c2ccccc2)cc1	Env fusion inh 65.1 (no result: EWS-Fli block, PAX8 inh HTS, FN deposit inh, MLL AF4-AF9 inh)
CCCC#Cc1ccc2c(c1)O[C@@H](CN(C)C(=O)Nc1ccccc1F)[C@H](C)CN([C@@H](C)CO)S2(=O)=O	none (no result: Glyco luc inh)
O=[N+]([O-])c1cc(CN2CCCCCC2)ccc1O	none
O=C(Cn1c(=O)oc2cc(S(=O)(=O)N3CCCC3)ccc21)N1CCCC1	MLL AF4-AF9 inh 28
CC1CCN(S(=O)(=O)c2ccc(Oc3ccc([N+](=O)[O-])cc3)cc2)CC1	Env fusion inh 72 (no result: EWS-Fli block, PAX8 inh HTS, MLL AF4-AF9 inh)
COc1ccc([C@H]2/C=C\CN(C(=O)C3CC3)[C@@H](C)C(=O)N2Cc2ccc(F)cc2)cc1	Env fusion inh 70
Cc1ccc(S(=O)(=O)N(C)C[C@H]2Oc3ccc(NC(=O)Nc4ccc(F)cc4)cc3C(=O)N([C@H](C)CO)C[C@H]2C)cc1	none (no result: Env fusion inh, FN deposit inh, Glyco luc inh)
COc1ccc(NC(=O)Nc2ccc3c(c2)CC(=O)N([C@@H](C)CO)C[C@H](C)[C@@H](CN(C)Cc2ccc(C(F)(F)F)cc2)O3)cc1	PAX8 inh HTS 70 (no result: FN deposit inh, Glyco luc inh, MLL AF4-AF9 inh)
CCOc1cc(-c2cc(-c3ccccc3)nc(N)c2C#N)ccc1O	Glyco luc inh 36.6 (no result: Env fusion inh, EWS-Fli block, PAX8 inh HTS, FN deposit inh, MLL AF4-AF9 inh)
